Experimental data reported in PMC5766692 (Journal of Ginseng Research, 2017).

Experiments:
[1] = type: in vivo, Sprague Dawley rats; details: rat plasma, oral WG, RG, FG extracts and free ginsenosides; for Time of first peak of the plasma concentration-time curve / Time of second peak of the plasma concentration-time curve: bimodal curve
Outline: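 Male Sprague Dawley rats (240–260 g), fasted 12 h with water allowed, 5 per group. Dosed orally with 70% ethanol ginseng decoctions or a water mixture of pure ginsenosides (25, 86, 45, 42 mg/kg). Retro-orbital blood taken 0.083–36 h; plasma acetonitrile-precipitated with digoxin IS, dried, redissolved in methanol. Analysed by C18 UPLC-MS/MS in positive ion mode; profiles mean ± SD.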

[2] = type: in vivo, Sprague Dawley rats; details: rats, 30 min after oral RG, WG, FG extracts and free ginsenosides; heart, liver, spleen, lungs, kidneys, brain, muscle, testes
[3] = Stability of the analytes in rat plasma under different conditions; type: in vitro ADME; details: for Freeze–thaw stability, accuracy (mean ± SD): three freeze (−80°C)-thaw (room temperature) cycles; for Long-term stability, accuracy (mean ± SD): −80°C for 1 mo
Outline: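 Rat plasma QC samples (low, medium, high) run in five replicates by UPLC-MS/MS with digoxin IS. Long-term: stored at −80°C for 1 mo. Freeze–thaw: three cycles of −80°C freezing and room-temperature thawing. Post-preparative: extracted QC samples held in the autosampler at 15°C for 24 h. Precision […] taken as relative standard deviation of QC concentrations.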

[4] = Stability of the analytes in rat tissue homogenates under different conditions; type: in vitro ADME; details: for Short-term stability, accuracy (mean ± SD) / Freeze–thaw stability, accuracy (mean ± SD) / Long-term stability, accuracy (mean ± SD): tissue; for Freeze–thaw stability, accuracy (mean ± SD): three freeze (−80°C)-thaw (room temperature) cycles; for Long-term stability, accuracy (mean ± SD): −80°C for 1 mo
Outline: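 Tissues rinsed in pH 7.4 sodium phosphate buffer, 0.5 g homogenised in 1 mL saline, then acetonitrile and digoxin IS added. Supernatant dried and redissolved in methanol for UPLC-MS/MS. QC tissue samples run in five replicates after storage at −80°C for 1 mo. Brain QC samples also put through three −80°C/room-temperature freeze–thaw cycles.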

[5] = mouse; higher than free ginsenoside Re; cited from earlier work

Compound	Tissue distribution (main tissues) [2]	Short-term stability, accuracy (mean ± SD) ([3]; plasma, spiked 2.0 μg/mL)	Freeze–thaw stability, accuracy (mean ± SD) ([3]; plasma, spiked 2.0 μg/mL)	Long-term stability, accuracy (mean ± SD) ([3]; plasma, spiked 2.0 μg/mL)	Stability in rat plasma during sample extraction and storage [3]	Stability in the various tissue homogenates during sample extraction and storage [4]	Short-term stability, accuracy (mean ± SD) ([4]; spiked 0.2 μg/mL)	Freeze–thaw stability, accuracy (mean ± SD) ([4]; spiked 0.2 μg/mL)	Long-term stability, accuracy (mean ± SD) ([4]; spiked 0.2 μg/mL)	Short-term stability, accuracy (mean ± SD) ([4]; spiked 0.5 μg/mL)	Freeze–thaw stability, accuracy (mean ± SD) ([4]; spiked 0.5 μg/mL)	Long-term stability, accuracy (mean ± SD) ([4]; spiked 0.5 μg/mL)	Short-term stability, accuracy (mean ± SD) ([4]; spiked 1.0 μg/mL)	Freeze–thaw stability, accuracy (mean ± SD) ([4]; spiked 1.0 μg/mL)	Long-term stability, accuracy (mean ± SD) ([4]; spiked 1.0 μg/mL)	Time of first peak of the plasma concentration-time curve [1]	Time of second peak of the plasma concentration-time curve [1]	Short-term stability, accuracy (mean ± SD) ([3]; plasma, spiked 1.0 μg/mL)	Freeze–thaw stability, accuracy (mean ± SD) ([3]; plasma, spiked 1.0 μg/mL)	Long-term stability, accuracy (mean ± SD) ([3]; plasma, spiked 1.0 μg/mL)	further results
CC(C)=CCC[C@](C)(O[C@@H]1O[C@H](CO[C@@H]2O[C@H](CO)[C@@H](O)[C@H](O)[C@H]2O)[C@@H](O)[C@H](O)[C@H]1O)[C@H]1CC[C@]2(C)[C@@H]1[C@H](O)C[C@@H]1[C@@]3(C)CC[C@H](O[C@@H]4O[C@H](CO)[C@@H](O)[C@H](O)[C@H]4O[C@@H]4O[C@H](CO)[C@@H](O)[C@H](O)[C@H]4O)C(C)(C)[C@@H]3CC[C@]12C [Rb1]	mainly distributed in the heart	91.3 ± 5.3%	96.2 ± 8.5%	95.6 ± 7.7%	stable	stable	102.4 ± 5.1%	108.5 ± 6.0%	104.5 ± 8.6%	101.1 ± 7.0%	109.2 ± 8.1%	108.1 ± 6.7%	105.0 ± 5.1%	103.7 ± 7.0%	101.0 ± 8.7%						Time of the single peak of the plasma concentration-time curve [1]: 8 to 10 h; Short-term stability, accuracy (mean ± SD) ([3]; plasma, spiked 5.0 μg/mL): 91.5 ± 6.8%; Freeze–thaw stability, accuracy (mean ± SD) ([3]; plasma, spiked 5.0 μg/mL): 103.3 ± 6.0%; Long-term stability, accuracy (mean ± SD) ([3]; plasma, spiked 5.0 μg/mL): 106.6 ± 6.8%; Short-term stability, accuracy (mean ± SD) ([3]; plasma, spiked 10 μg/mL): 94.4 ± 7.9%; Post-preparative stability, accuracy (mean ± SD) ([3]; plasma, spiked 10 μg/mL, extracted samples in automatic sampler at 15°C for 24 h): 94.5 ± 8.0%; Freeze–thaw stability, accuracy (mean ± SD) ([3]; plasma, spiked 10 μg/mL): 98.5 ± 8.2%; Long-term stability, accuracy (mean ± SD) ([3]; plasma, spiked 10 μg/mL): 93.9 ± 8.5%
CC(C)=CCC[C@](C)(O[C@@H]1O[C@H](CO)[C@@H](O)[C@H](O)[C@H]1O)[C@H]1CC[C@]2(C)[C@@H]1[C@H](O)C[C@@H]1[C@@]3(C)CC[C@H](O[C@@H]4O[C@H](CO)[C@@H](O)[C@H](O)[C@H]4O[C@@H]4O[C@H](CO)[C@@H](O)[C@H](O)[C@H]4O)C(C)(C)[C@@H]3CC[C@]12C [Rd]	mainly distributed in the kidneys	105.3 ± 6.0%	104.3 ± 8.6%	102.5 ± 2.3%	stable	stable	107.2 ± 7.3%	96.5 ± 8.4%	95.5 ± 5.6%	106.4 ± 8.5%	95.7 ± 9.5%	92.0 ± 9.4%	93.8 ± 5.1%	99.6 ± 3.4%	94.4 ± 7.0%	15 to 30 min	8 to 12 h	94.6 ± 5.2%	106.5 ± 6.5%	102.3 ± 9.6%	Short-term stability, accuracy (mean ± SD) ([3]; plasma, spiked 0.1 μg/mL): 92.3 ± 4.3%; Freeze–thaw stability, accuracy (mean ± SD) ([3]; plasma, spiked 0.1 μg/mL): 92.5 ± 7.7%; Long-term stability, accuracy (mean ± SD) ([3]; plasma, spiked 0.1 μg/mL): 93.6 ± 8.5%
CC(C)=CCC[C@](C)(O[C@@H]1O[C@H](CO)[C@@H](O)[C@H](O)[C@H]1O)[C@H]1CC[C@]2(C)[C@@H]1[C@H](O)C[C@@H]1[C@@]3(C)CC[C@H](O)C(C)(C)[C@@H]3[C@@H](O[C@@H]3O[C@H](CO)[C@@H](O)[C@H](O)[C@H]3O[C@@H]3O[C@@H](C)[C@H](O)[C@@H](O)[C@H]3O)C[C@]12C [Re]	mainly distributed in the heart and lungs				stable	stable	92.4 ± 4.8%	100.7 ± 7.4%	103.8 ± 6.5%							15 to 30 min	8 to 12 h	97.6 ± 3.5%	99.0 ± 7.4%	92.2 ± 7.4%	Short-term stability, accuracy (mean ± SD) ([3]; plasma, spiked 0.1 μg/mL): 102.5 ± 9.0%; Freeze–thaw stability, accuracy (mean ± SD) ([3]; plasma, spiked 0.1 μg/mL): 93.3 ± 6.2%; Long-term stability, accuracy (mean ± SD) ([3]; plasma, spiked 0.1 μg/mL): 96.6 ± 4.1%; Short-term stability, accuracy (mean ± SD) ([3]; plasma, spiked 0.5 μg/mL): 94.4 ± 4.4%; Freeze–thaw stability, accuracy (mean ± SD) ([3]; plasma, spiked 0.5 μg/mL): 97.5 ± 7.0%; Long-term stability, accuracy (mean ± SD) ([3]; plasma, spiked 0.5 μg/mL): 98.7 ± 5.0%; Short-term stability, accuracy (mean ± SD) ([4]; spiked 0.01 μg/mL): 92.2 ± 8.7%; Freeze–thaw stability, accuracy (mean ± SD) ([4]; spiked 0.01 μg/mL): 92.7 ± 8.0%; Long-term stability, accuracy (mean ± SD) ([4]; spiked 0.01 μg/mL): 93.2 ± 5.8%; Short-term stability, accuracy (mean ± SD) ([4]; spiked 0.05 μg/mL): 96.6 ± 2.8%; Freeze–thaw stability, accuracy (mean ± SD) ([4]; spiked 0.05 μg/mL): 103.5 ± 5.5%; Long-term stability, accuracy (mean ± SD) ([4]; spiked 0.05 μg/mL): 105.5 ± 9.4%; Absorption of ginsenoside Re from ginseng berry extract [5]: 0.33–0.75%
CC(C)=CCC[C@](C)(O[C@@H]1O[C@H](CO)[C@@H](O)[C@H](O)[C@H]1O)[C@H]1CC[C@]2(C)[C@@H]1[C@H](O)C[C@@H]1[C@@]3(C)CC[C@H](O)C(C)(C)[C@@H]3[C@@H](O[C@@H]3O[C@H](CO)[C@@H](O)[C@H](O)[C@H]3O)C[C@]12C [Rg1]	extensively distributed in the heart, lungs, and kidneys	92.1 ± 8.6%	94.3 ± 4.0%	94.6 ± 5.6%	stable	stable	92.3 ± 6.6%	95.3 ± 6.6%	92.3 ± 7.5%							15 to 30 min	8 to 12 h	93.2 ± 7.0%	107.0 ± 8.2%	103.1 ± 9.4%	Short-term stability, accuracy (mean ± SD) ([3]; plasma, spiked 0.5 μg/mL): 102.0 ± 6.4%; Freeze–thaw stability, accuracy (mean ± SD) ([3]; plasma, spiked 0.5 μg/mL): 106.1 ± 3.4%; Long-term stability, accuracy (mean ± SD) ([3]; plasma, spiked 0.5 μg/mL): 103.7 ± 8.0%; Short-term stability, accuracy (mean ± SD) ([4]; spiked 0.01 μg/mL): 92.2 ± 2.3%; Freeze–thaw stability, accuracy (mean ± SD) ([4]; spiked 0.01 μg/mL): 100.2 ± 3.6%; Long-term stability, accuracy (mean ± SD) ([4]; spiked 0.01 μg/mL): 101.9 ± 5.3%; Short-term stability, accuracy (mean ± SD) ([4]; spiked 0.05 μg/mL): 102.5 ± 3.1%; Freeze–thaw stability, accuracy (mean ± SD) ([4]; spiked 0.05 μg/mL): 93.5 ± 9.1%; Long-term stability, accuracy (mean ± SD) ([4]; spiked 0.05 μg/mL): 94.7 ± 7.4%
